Among the data in PubChem BioAssay AID720508 (The Scripps Research Institute Molecular Screening Center, 2013) are inhibition values, retold here.

Molecules are shown by their SMILES. About 500 (0.14%) of roughly 370,000 compounds were called active.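 The calls were made as follows: active = inhibition above the mean of compounds falling within the control limits plus 3 SD of them (cut at about 14% in these data); inactive = the rest.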 The full list was thinned out, with actives kept by preference.

Fibrinogen beta chain (Homo sapiens), sequence (P02675 whole entry, looked up): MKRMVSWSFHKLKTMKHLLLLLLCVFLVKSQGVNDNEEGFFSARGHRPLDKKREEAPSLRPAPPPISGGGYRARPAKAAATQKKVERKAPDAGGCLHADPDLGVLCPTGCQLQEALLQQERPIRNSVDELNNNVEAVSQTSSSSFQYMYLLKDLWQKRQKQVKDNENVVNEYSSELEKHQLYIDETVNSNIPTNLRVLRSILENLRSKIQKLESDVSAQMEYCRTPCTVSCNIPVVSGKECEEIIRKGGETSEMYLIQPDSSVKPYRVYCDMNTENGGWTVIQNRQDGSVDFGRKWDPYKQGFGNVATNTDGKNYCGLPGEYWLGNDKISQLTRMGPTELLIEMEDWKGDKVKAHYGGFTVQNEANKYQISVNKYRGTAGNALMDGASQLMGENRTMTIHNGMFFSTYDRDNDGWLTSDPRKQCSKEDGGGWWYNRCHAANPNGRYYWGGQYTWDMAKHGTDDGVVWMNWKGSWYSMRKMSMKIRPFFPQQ

This assay addresses Fibrinogen beta chain (Homo sapiens) (UniProt P02675). The assay is described as follows: inhibitors of Tn7 peptide binding to fibrin DD(E), primary screen, biochemical, fluorescence polarization, human fibrin, Tn7 probe (AID 720508).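 Also: 0% = plate median of compound wells and 100% = 10 µM Aha-Tn7 peptide.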 Particulars: FP displacement of FITC-Tn7 peptide from fibrin DD(E); at 8.3 µM; hits give high values; 0% = median of compound wells per plate. The procedure, abridged: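 assay system = human clot-derived fibrin DD(E) complex | quantity = Fibrin-DD(E) at 2 µM final | timing = 10 min preincubation, 3 h with tracer, room temperature | signal = fluorescence polarization | measure = percent inhibition | benchmarks = high control wells with 10 µM unlabelled Aha-Tn7 peptide (full inhibition) | replicates = singlicate testing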
For orientation: Fluorescence polarisation rises when a labelled molecule tumbles more slowly, as on binding a larger partner.
On to `NC(=O)c1ccc(N2CCCC2)nc1`, for which the inhibition – broadly, the drop in the measured response relative to a control, in per cent – is 2.52% (inactive).

For the compound `O=C1C(=O)N(CCCN2CCOCC2)C(c2ccc([N+](=O)[O-])cc2)/C1=C(\O)c1ccc2c(c1)OCCO2` (stereo unspecified), the inhibition was -0.14% (inactive). As for `C=CCOc1ccc(/C=C/C(=O)OCC(=O)NC2CCCCCC2)cc1`, the inhibition is 0.53% (inactive). `O=C(NCc1ccco1)C1CCCN1S(=O)(=O)c1ccccc1C(F)(F)F` (stereo unspecified): the inhibition was -1.12% (inactive).

Take `CCCC1CCC2(CCCN2CCOC(=O)NCc2ccccc2)CC1` (stereo unspecified): the inhibition was 2.73% (inactive). In the case of `COc1ccc(OCCCC(=O)Nc2cccc(S(=O)(=O)N3CCCCCC3)c2)cc1`, the inhibition is 6.07% (inactive). For `Cc1ccccc1CCNC(=O)C1CCC(=O)N(Cc2ccc(Cl)cc2)C1` (stereo unspecified), the inhibition was 7.94% (inactive). `COc1cc(OC)cc(C(=O)NNC(=O)CNC(=O)c2ccc(Br)o2)c1`: the inhibition was 3.03% (inactive). With `CCC(C(=O)OC)n1cnc2c(oc3ccccc32)c1=O` (stereo unspecified), the inhibition was 6.68% (inactive).

Regarding `O=C(NCc1ccccc1)C1CCCN(c2nc3ccsc3c(=O)s2)C1` (stereo unspecified), the inhibition is -2.86% (inactive).

As for `CC(=O)CC(CC(=O)NC1CCCCC1)c1ccccc1` (stereo unspecified), the inhibition was 4.93% (inactive). For the compound `O=C(CCNS(=O)(=O)c1cccs1)N1CCN(c2ccc(F)cc2)CC1`, the inhibition is 3.48% (inactive). `C=CCn1c(SCC(=O)c2c(N)n(C)c(=O)n(C)c2=O)nc2sc(CC)cc2c1=O`: the inhibition was 3.02% (inactive). Take `N#Cc1cccc(CSc2ncnc(N)n2)c1`: the inhibition is -4.53% (inactive). For the compound `COc1ccc(C(C(=O)NC2CCCCC2)N(C(=O)Cc2c[nH]c3ccccc23)c2ccccc2)cc1OC` (stereo unspecified), the inhibition is 2.39% (inactive).

In the case of `O=C(NCc1ccc(F)cc1F)[C@@H]1CCCN1C(=O)[C@@H]1CCCN1C(=O)c1cccc(Cl)c1`, the inhibition is -9.38% (inactive).

Take `O=C(Nc1ccc2c(c1)OCO2)c1sc2cc(Cl)ccc2c1Cl`: the inhibition was 6.59% (inactive). For the compound `COc1ccc(C)cc1NC(=S)N1CCOCC1`, the inhibition is -0.49% (inactive). As for `COc1ccc(/C=C2\CCCC3C2=NN(C(=O)c2scnc2C)C3c2ccc(OC)cc2)cc1` (stereo unspecified), the inhibition is 2.65% (inactive). As to `COCCCNC(=O)Cc1ccc(-n2c(C)nc3cccnc32)cc1`, the inhibition is 1.6% (inactive). `COc1ccc(-n2c(SCC(=O)Nc3ccccc3-c3ccccc3)nnc2-c2cccnc2)cc1`: the inhibition is 6.88% (inactive).

On to `O=C(COC(=O)CCOc1ccccc1)Nc1cc(S(=O)(=O)N2CCCCC2)ccc1Cl`, for which the inhibition is 3.01% (inactive). In the case of `Cc1ccc(NS(=O)(=O)c2ccc3c(c2)NC(=O)CO3)cc1` it was 2.86% (inactive).

`CCCc1nc2c3ccccc3ccn2c1Cc1ccccc1C(F)(F)F`: the inhibition was 6.59% (inactive).

Turning to `CC1(C)CC(=O)c2sc(N)nc2C1`, the inhibition was -0.75% (inactive).

With `COc1ccc(Br)c2c1C(=O)CC2`, the inhibition was -5.83% (inactive). Take `N#Cc1cccc(CN2CCC(=O)N(CCO)CC2)c1`: the inhibition is 7.16% (inactive). Turning to `CC(Oc1ccccc1)C(=O)Nc1oc(-c2ccco2)c(-c2ccco2)c1C#N` (stereo unspecified), the inhibition is 2.07% (inactive). In the case of `CC1CCCCC12NC(=O)N(CC(=O)OCc1c(F)cccc1Cl)C2=O` (stereo unspecified) it was 5.49% (inactive); in that of `CN1c2ccc(C=O)c3c(C=O)ccc(c23)N(C)C1(C)C`, 16.9% (active); in that of `Cc1ccc(S(=O)(=O)c2c[nH]c3ccc(Cl)cc3c2=O)cc1`, -0.42% (inactive).

Turning to `C=CCOc1cccc(C2C(C(=O)c3ccc(C)o3)=C(O)C(=O)N2CCN2CCOCC2)c1` (stereo unspecified), the inhibition is 0.33% (inactive). For `CC(OC(=O)CN1C(=O)COc2ccccc21)C(=O)NCc1ccc(F)cc1` (stereo unspecified), the inhibition was -2.52% (inactive). For `Cc1nn(C)cc1N1C(=O)c2cccc3c(N)ccc(c23)C1=O`, the inhibition was 28.7% (active). Turning to `O=C(COC(=O)c1ccc([N+](=O)[O-])cc1Cl)NC(=O)c1ccccc1`, the inhibition is 17.7% (active). Take `Cn1c(=O)cc(OCCCC(=O)N2CCN(c3ccccn3)CC2)c2ccccc21`: the inhibition is 2.1% (inactive). With `CCCNC(=O)C(=O)Nc1cc2c3c(c1)CCC(=O)N3CCC2`, the inhibition is 0.54% (inactive). As for `Cc1nn(C(C)(C)C)c(OC(=O)CC(C)C)c1S(=O)(=O)c1ccccc1`, the figure is 1.04% (inactive). As for `COc1cc(C(=S)N2CCOCC2)ccc1O`, the figure is 14.7% (active); as for `CN(C(=O)C1CCN(c2ncnc3c2nc2n3CCCCC2)CC1)C1CCCCC1`, -2.26% (inactive); as for `C=CCOc1c2ccc(C(=O)N(CC)c3ccc(OC)cc3)cc2nn1C`, 1.93% (inactive).
